Data from ChEMBL document CHEMBL3124905, “Isothiocoumarin-3-carboxylic acid derivatives: synthesis, anticancer and antitrypanosomal activity evaluation” (Eur J Med Chem, 2014).

Experiments:
Type in all cases: functional
SF-268 = assay: Anticancer activity against human SF268 cells assessed as cell growth at 100 uM after 48 hrs by SRB assay; settings: SF-268, 48 h, read-out: Activity
In short: (§1)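 NCI one-dose primary screen on a three-line panel (breast MCF7, lung NCI-H460, CNS SF-268). Cells were inoculated and preincubated 24–48 h, then exposed to a single concentration of 10−4 M for 48 h. The endpoint was sulforhodamine B protein staining, and results are expressed as percent growth relative to untreated control cells. Negative values denote cytotoxicity.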

MCF7 = assay: Anticancer activity against human MCF7 cells assessed as cell growth at 100 uM after 48 hrs by SRB assay; settings: MCF7, 48 h, read-out: Activity; in short: as §1
NCI-H460 = assay: Anticancer activity against human NCI-H460 cells assessed as cell growth at 100 uM after 48 hrs by SRB assay; settings: NCI-H460, 48 h, read-out: Activity; in short: as §1
TK-10 = assay: Growth inhibition of human TK10 cells after 48 hrs by SRB assay; settings: TK-10, 48 h
In short: (§2)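 NCI ~60-cell-line five-dose screen. Cells were preincubated 24-48 h, then given compound at 10-fold dilutions from 10^-4 to 10^-8 M with 48 h continuous exposure. SRB protein stain was read by absorbance at time zero, in untreated control and with drug. GI50 was derived from [(Ti-Tz)/(C-Tz)]x100=50, TGI from Ti=Tz, and LC50 from [(Ti-Tz)/Tz]x100=-50.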

ACHN = assay: Growth inhibition of human ACHN cells after 48 hrs by SRB assay
In short: (§3)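 NCI five-dose assay against the ~60-cell-line panel (nine cancer types). Tenfold dilutions from 10−4 to 10−8 M were used with continuous 48-h exposure and SRB absorbance readout. Percent growth was computed from time-zero, control and treated absorbances. GI50 is the concentration giving 50% lower net protein increase than controls. Values not reached are reported as beyond the tested range.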

786-0 = assay: Growth inhibition of human 786-0 cells after 48 hrs by SRB assay; settings: 786-0, 48 h; in short: as §3
OVCAR-8 = assay: Growth inhibition of human OVCAR8 cells after 48 hrs by SRB assay; settings: OVCAR-8, 48 h; in short: as §3
[1] = Growth inhibition of human OVCAR5 cells after 48 hrs by SRB assay; settings: OVCAR-5, 48 h; in short: as §3
UACC-62 = assay: Growth inhibition of human UACC62 cells after 48 hrs by SRB assay; settings: UACC-62, 48 h; in short: as §2
SF-295 = assay: Growth inhibition of human SF295 cells after 48 hrs by SRB assay; settings: SF-295, 48 h; in short: as §3
[2] = Growth inhibition of human HCC2998 cells after 48 hrs by SRB assay; settings: HCC 2998, 48 h; in short: as §3
NCI-H522 = assay: Growth inhibition of human NCI-H522 cells after 48 hrs by SRB assay; settings: NCI-H522, 48 h; in short: as §3
[3] = Growth inhibition of human […] cells after 48 hrs by SRB assay; in short: as §3
A549 = assay: Growth inhibition of human A549/ATCC cells after 48 hrs by SRB assay; settings: A549, 48 h; in short: as §3
U-251 = assay: Growth inhibition of human U251 cells after 48 hrs by SRB assay; settings: U-251, 48 h; in short: as §2
HCT-116 = assay: Growth inhibition of human HCT116 cells after 48 hrs by SRB assay; settings: HCT-116, 48 h; in short: as §3
NCI/ADR-RES = assay: Growth inhibition of human NCI/ADR-RES cells after 48 hrs by SRB assay; settings: for TGI: read-out: pTGI (converted); in short: as §3
[4] = Growth inhibition of human RXF393 cells after 48 hrs by SRB assay; settings: RXF 393, 48 h; for TGI: read-out: pTGI (converted); in short: as §3
BT-549 = assay: Growth inhibition of human BT549 cells after 48 hrs by SRB assay; settings: BT-549, 48 h; in short: as §3
[5] = Growth inhibition of human UACC257 cells after 48 hrs by SRB assay; settings: UACC-257, 48 h; in short: as §2
SK-MEL-5 = assay: Growth inhibition of human SK-MEL-5 cells after 48 hrs by SRB assay; settings: SK-MEL-5, 48 h; in short: as §3
[6] = Growth inhibition of human EKVX cells after 48 hrs by SRB assay; in short: as §3
IGROV-1 = assay: Growth inhibition of human IGROV1 cells after 48 hrs by SRB assay; settings: IGROV-1, 48 h; in short: as §3

COc1ccc2cc(C(=O)Nc3ccc(F)cc3)sc(=O)c2c1OC
growth at 100 µM (SF-268): 60% | growth at 100 µM (MCF7): 55% | growth at 100 µM (NCI-H460): 11% | GI50 (TK-10): 15.1 µM | TGI (TK-10; read-out: pTGI (converted)): 33.1 µM | GI50 (ACHN): 7.08 µM | TGI (ACHN; read-out: pTGI (converted)): 26.9 µM | GI50 (786-0): 11.5 µM | TGI (786-0; read-out: pTGI (converted)): 41.7 µM | GI50 (OVCAR-8): 12.3 µM | TGI (OVCAR-8; read-out: pTGI (converted)): 67.6 µM | GI50 [1]: 18.6 µM | TGI ([1]; read-out: pTGI (converted)): 61.7 µM | GI50 (UACC-62): 19.5 µM | TGI (UACC-62; read-out: pTGI (converted)): 52.5 µM | GI50 (SF-295): 18.2 µM | TGI (SF-295; read-out: pTGI (converted)): 51.3 µM | GI50 [2]: 14.1 µM | TGI ([2]; read-out: pTGI (converted)): 49 µM | GI50 (NCI-H522): 18.2 µM | TGI (NCI-H522; read-out: pTGI (converted)): 70.8 µM | GI50 [3]: 6.76 µM | TGI ([3]; read-out: pTGI (converted)): 22.9 µM | GI50 (A549): 18.6 µM | TGI (A549; read-out: pTGI): > 100 µM | GI50 (U-251): 5.5 µM | TGI (U-251; read-out: pTGI (converted)): 20.4 µM | GI50 (HCT-116): 14.1 µM | TGI (HCT-116; read-out: pTGI (converted)): 40.7 µM | GI50 (NCI/ADR-RES): 12.6 µM | TGI (NCI/ADR-RES): > 100 µM | GI50 [4]: 10.7 µM | TGI [4]: 33.9 µM

CC(C)OC(=O)c1cc2ccccc2c(=O)s1
growth at 100 µM (SF-268): 69% | growth at 100 µM (MCF7): 87% | growth at 100 µM (NCI-H460): 13% | GI50 (BT-549): 24.5 µM | TGI (BT-549; read-out: pTGI (converted)): 63.1 µM | GI50 (NCI/ADR-RES): 26.9 µM | TGI (NCI/ADR-RES): 69.2 µM | GI50 [5]: 19.5 µM | TGI ([5]; read-out: pTGI (converted)): 66.1 µM | GI50 (SK-MEL-5): 24.5 µM | TGI (SK-MEL-5; read-out: pTGI (converted)): 49 µM | GI50 [6]: 19.1 µM | TGI ([6]; read-out: pTGI (converted)): 52.5 µM | GI50 [4]: 15.1 µM | TGI [4]: 67.6 µM | GI50 (IGROV-1): 20.9 µM | TGI (IGROV-1; read-out: pTGI): > 100 µM
